The values that follow come from publication PMC3018740 (Fitoterapia, 2010).

For assay [1], the target named is T1, Human recombinant COX-2 (Homo sapiens, UniProt P35354).
T1 sequence (P35354 18-604): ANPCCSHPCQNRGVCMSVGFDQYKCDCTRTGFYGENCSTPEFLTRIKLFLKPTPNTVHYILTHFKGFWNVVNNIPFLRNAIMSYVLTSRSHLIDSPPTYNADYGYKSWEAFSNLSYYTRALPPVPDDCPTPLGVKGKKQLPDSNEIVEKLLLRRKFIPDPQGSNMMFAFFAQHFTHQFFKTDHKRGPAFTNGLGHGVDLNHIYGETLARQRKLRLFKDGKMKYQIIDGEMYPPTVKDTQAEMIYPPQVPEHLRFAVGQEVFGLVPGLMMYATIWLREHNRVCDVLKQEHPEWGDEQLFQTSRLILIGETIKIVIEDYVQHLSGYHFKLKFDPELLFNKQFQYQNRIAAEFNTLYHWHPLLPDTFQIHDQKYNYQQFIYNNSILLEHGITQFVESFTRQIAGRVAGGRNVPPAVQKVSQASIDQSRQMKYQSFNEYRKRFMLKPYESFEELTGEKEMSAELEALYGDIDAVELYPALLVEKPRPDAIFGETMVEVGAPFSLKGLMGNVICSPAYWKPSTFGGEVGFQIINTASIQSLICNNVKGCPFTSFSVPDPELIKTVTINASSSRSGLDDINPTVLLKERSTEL
Briefly: Pulsed ultrafiltration LC-MS-MS screening for COX-2 ligands. In kind it is binding. The conditions noted are these: for Relative binding to COX-2: bound/free ratio = (pulsed ultrafiltration peak area)/(peak area washing buffer); for Specific binding to COX-2 (in words): pulsed ultrafiltration LC-MS-MS.

Assay [2] deals with COX-2. Particulars: read-out: Previously reported IC50 for inhibition of COX-2; cell-based assay; cited from earlier work.
Assay [3] has as its target T2, ovine COX-1 (Ovis aries, UniProt P05979).
T2 sequence (P05979 25-600): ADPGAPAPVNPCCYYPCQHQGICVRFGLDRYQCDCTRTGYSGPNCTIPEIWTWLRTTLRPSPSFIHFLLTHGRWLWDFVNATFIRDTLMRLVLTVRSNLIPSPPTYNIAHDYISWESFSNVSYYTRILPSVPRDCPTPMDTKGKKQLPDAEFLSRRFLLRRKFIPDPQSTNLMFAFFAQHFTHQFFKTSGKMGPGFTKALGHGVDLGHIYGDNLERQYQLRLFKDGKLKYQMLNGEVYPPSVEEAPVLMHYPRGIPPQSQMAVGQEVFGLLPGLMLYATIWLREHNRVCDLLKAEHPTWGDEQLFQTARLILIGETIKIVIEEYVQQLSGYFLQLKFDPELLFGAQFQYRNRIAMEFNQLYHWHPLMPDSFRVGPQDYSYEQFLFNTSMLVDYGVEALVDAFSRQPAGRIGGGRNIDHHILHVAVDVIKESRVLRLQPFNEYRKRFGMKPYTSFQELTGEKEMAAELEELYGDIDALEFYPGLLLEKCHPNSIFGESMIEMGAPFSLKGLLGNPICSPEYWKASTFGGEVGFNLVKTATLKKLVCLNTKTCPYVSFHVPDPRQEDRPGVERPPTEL
Briefly: COX-1 inhibition assay. In kind it is biochemical. The conditions noted are these: for IC50: read-out: IC50 COX-1, purified compounds. The method in brief: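 PGE2 produced by COX-1 with test compound present was quantified by LC-MS-MS. Percent inhibition was calculated against PGE2 from the negative-control incubation. Each compound was tested at 12 concentrations, three times each. IC50 was obtained by fitting the inhibition curve.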

Assay [4] addresses T1, Human recombinant COX-2. The experiment in a line: COX-2 inhibition assay. Format: biochemical. The conditions noted are these: read-out: IC50 COX-2; purified compounds.

Entries after “also recorded” stand apart in the source; their conditions may differ.

Turning to 6-dehydro-6-gingerol, the “Relative binding to COX-2” value in assay [1] came out at 0.

In the case of `CCCCC/C=C/[C@H](O)CC(=O)CCc1ccc(O)c(OC)c1` [6-dehydro-8-gingerol], in assay [1], the “Relative binding to COX-2” value is reported as 0.

For `CCCCCCC/C=C/[C@H](O)CC(=O)CCc1ccc(O)c(OC)c1` [6-dehydro-10-gingerol], in assay [1], the “Relative binding to COX-2” value is on record as 0.15 ± 0.01 and the “Specific binding to COX-2 (in words)” value is “bound to the enzyme active site”.

Regarding `CCCCC[C@H](O)C[C@H](O)CCc1ccc(O)c(OC)c1` [6-gingerdiol], the “Relative binding to COX-2” value in assay [1] amounted to 0.

Turning to `CCCCCC(=O)CC(=O)CCc1ccc(O)c(OC)c1` [6-gingerdione], in assay [1], the “Relative binding to COX-2” value worked out at 0.23 ± 0.02 and the “Specific binding to COX-2 (in words)” value is “bound to the enzyme active site”.

Turning to `CCCCC[C@H](O)CC(=O)CCc1ccc(O)c(OC)c1` [6-gingerol], the IC50 in assay [2] was over 50 µM. In assay [1], the “Relative binding to COX-2” value is reported as 0 and the “Specific binding to COX-2 (in words)” value was “not 6-gingerol or 8-gingerol bound to COX-2”.

As for `CCCCCCCC(=O)CCc1ccc(O)c(OC)c1` [6-paradol], the “Specific binding to COX-2 (in words)” value in assay [1] is given as “bound to the enzyme active site; also recorded: bound to COX-2”.

Turning to `CCCCC/C=C/C(=O)CCc1ccc(O)c(OC)c1` [6-shogaol], in assay [2], the IC50 was 2.1 µM. Further, in assay [1], the “Relative binding to COX-2” value worked out at 0 and the “Specific binding to COX-2 (in words)” value is given as “COX-2 ligands but not 6-shogaol or 12-shogaol”.

Regarding `CCCCCCCC(O)CC(O)CCc1ccc(O)c(OC)c1` (stereo not shown) [8-gingerdiol], in assay [1], the “Relative binding to COX-2” value amounted to 0.

On to `CCCCCCCC(=O)CC(=O)CCc1ccc(O)c(OC)c1` [8-gingerdione], for which, in assay [1], the “Relative binding to COX-2” value amounted to 0.20 ± 0.03 and the “Specific binding to COX-2 (in words)” value is listed as “bound to the enzyme active site”.

Take `CCCCCCC[C@H](O)CC(=O)CCc1ccc(O)c(OC)c1` [8-gingerol]: in assay [2], the concentration for half-maximal inhibition (IC50) was 10 µM. Moreover, in assay [1], the “Relative binding to COX-2” value was determined as 0 and the “Specific binding to COX-2 (in words)” value is “not 6-gingerol or 8-gingerol bound to COX-2”.

As to `CCCCCCCCCC(=O)CCc1ccc(O)c(OC)c1` [8-paradol], in assay [1], the “Relative binding to COX-2” value turned out to be 0.70 ± 0.02 and the “Specific binding to COX-2 (in words)” value is “bound to the enzyme active site; also recorded: bound to COX-2”.

With `CCCCCCC/C=C/C(=O)CCc1ccc(O)c(OC)c1` [8-shogaol], the IC50 in assay [2] is 7.2 µM; in assay [3] it was over 50 µM; in assay [4], 17.5 ± 2.2 µM. The “Relative binding to COX-2” value in assay [1] is given as 0.27 ± 0.02. The “Specific binding to COX-2 (in words)” value in assay [1] is “bound to the enzyme active site; also recorded: COX-2 ligands”. For the same molecule, the “Inhibition of COX-1 (in words)” value in assay [3] was “No inhibition of COX-1 was detected; also recorded: did not inhibit COX-1”.

On to `CCCCCCCCCC(=O)CC(=O)CCc1ccc(O)c(OC)c1` [10-gingerdione], for which, in assay [1], the “Relative binding to COX-2” value was determined as 0.24 ± 0.05 and the “Specific binding to COX-2 (in words)” value is on record as “bound to the enzyme active site”.

Regarding `CCCCCCCCC[C@H](O)CC(=O)CCc1ccc(O)c(OC)c1` [10-gingerol], in assay [1], the “Relative binding to COX-2” value is 0.17 ± 0.03 and the “Specific binding to COX-2 (in words)” value is given as “bound to the enzyme active site; also recorded: bound to COX-2”. Besides, in assay [3], the “Inhibition of COX-1 (in words)” value is reported as “No inhibition of COX-1 was detected; also recorded: did not inhibit COX-1” and the IC50 is over 50 µM. Moreover, the IC50 in assay [4] was determined as 32 ± 1.5 µM.

In the case of `CCCCCCCCCCCC(=O)CCc1ccc(O)c(OC)c1` [10-paradol], in assay [1], the “Relative binding to COX-2” value is recorded as 0 and the “Specific binding to COX-2 (in words)” value was “not 10-paradol bound to COX-2”.

With `CCCCCCCCC/C=C/C(=O)CCc1ccc(O)c(OC)c1` [10-shogaol], in assay [1], the “Relative binding to COX-2” value was 0.35 ± 0.03 and the “Specific binding to COX-2 (in words)” value is on record as “bound to the enzyme active site; also recorded: COX-2 ligands”. Moreover, in assay [3], the “Inhibition of COX-1 (in words)” value is given as “No inhibition of COX-1 was detected; also recorded: did not inhibit COX-1” and the IC50 was over 50 µM. Further, the IC50 in assay [4] came to 7.5 ± 0.6 µM.

For `CCCCCCCCCCC[C@H](O)CC(=O)CCc1ccc(O)c(OC)c1` [12-gingerol], in assay [1], the “Relative binding to COX-2” value came out at 0.23 ± 0.01 and the “Specific binding to COX-2 (in words)” value was “bound to the enzyme active site; also recorded: bound to COX-2”.

On to `CCCCCCCCCCC/C=C/C(=O)CCc1ccc(O)c(OC)c1` [12-shogaol], for which, in assay [1], the “Relative binding to COX-2” value was 0 and the “Specific binding to COX-2 (in words)” value is listed as “COX-2 ligands but not 6-shogaol or 12-shogaol”.
